For 24 compounds, IC50 results are on record in ChEMBL document CHEMBL3399927, “Identification of novel inhibitors of Aurora A with a 3-(pyrrolopyridin-2-yl)indazole scaffold” (Bioorg Med Chem, 2015).

For orientation: IC50 means the midpoint of a concentration-inhibition curve. A high value points to a need for much substance.

Holding throughout (type): functional, cell-based
A short description of assay [1]: Antiproliferative activity against human HCT116 cells after 72 hrs by MTT assay. The settings on record: HCT-116, 72 h. In outline:
(§1)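 Cells grown in RPMI-1640 with heat-inactivated 10% FBS, penicillin 100 units/mL and streptomycin 100 μg/mL, at 37 °C under 20% O2, 5% CO2. Compounds dissolved in DMSO at 10.0 mg/mL (stock), then diluted. Cells were plated for 24 h, exposed to a range of concentrations for 72 h, and viability was read by MTT. IC50 is 50% absorbance inhibition versus control cells; means of three experiments.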
For orientation: Tetrazolium assays rely on reduction of a dye to a coloured formazan, in cell work by metabolically active cells.

The test system of a further assay is KB. Put plainly: Antiproliferative activity against human KB cells after 72 hrs by MTT assay. In outline:
as §1

Assay [2] is described as follows: Antiproliferative activity against human HL60 cells after 72 hrs by MTT assay. The note with it: HL-60, 72 h. In outline:
as §1

A short description of assay [3]: Antiproliferative activity against human SMMC7721 cells after 72 hrs by MTT assay. The settings on record: SMMC-7721, 72 h. In outline: as §1
The next assay has as its system A549. Put plainly: Antiproliferative activity against human A549 cells after 72 hrs by MTT assay. The note with it: A549, 72 h.

Turning to `CN(C(=O)c1ccc([N+](=O)[O-])cc1)c1ccc2[nH]c(-c3n[nH]c4ccccc34)cc2n1`, the IC50 in assay [1] stood at 19.9 µM; in the assay on KB, 20.2 µM; in assay [2] it was 6.8 µM; in assay [3], 18.4 µM; in the assay on A549, 34.5 µM.

Regarding `CN(c1ccc2[nH]c(-c3n[nH]c4ccccc34)cc2n1)S(=O)(=O)c1cccc([N+](=O)[O-])c1`, the IC50 in assay [1] amounted to 13.6 µM; in the assay with KB it was 5.87 µM; in assay [2], 3.66 µM; in assay [3], 5.07 µM; in the assay on A549 it was 20.1 µM.

In the case of `Cc1ccc(S(=O)(=O)N(C)c2ccc3[nH]c(-c4n[nH]c5ccccc45)cc3n2)cc1`, the IC50 in assay [1] worked out at 13.3 µM; in the assay with KB, 9.5 µM; in assay [2], 3.03 µM; in assay [3] it was 16.3 µM; with A549, 27.1 µM.

`COc1ccc(C(=O)N(C)c2ccc3[nH]c(-c4n[nH]c5ccccc45)cc3n2)cc1`: the IC50 was found to be 29.5 µM in assay [1]; 12.9 µM with KB; 3.32 µM in assay [2]; 23.7 µM in assay [3]; 14.6 µM in the assay on A549.

As to `CN(C(=O)CCc1ccccc1)c1ccc2[nH]c(-c3n[nH]c4ccccc34)cc2n1`, the IC50 in assay [1] was 11.2 µM; in the assay on KB, 7.38 µM; in assay [2], 4.73 µM; in assay [3], 20.9 µM; in the assay with A549 it was 18.1 µM.

Regarding `COc1ccc(S(=O)(=O)N(C)c2ccc3[nH]c(-c4n[nH]c5ccccc45)cc3n2)c(OC)c1`, the IC50 in assay [1] came out at 21.8 µM; in the assay with KB it was 10.2 µM; in assay [2] it was 5.18 µM; in assay [3], 10.8 µM; in the assay with A549, 25.9 µM.

Turning to `CC(=O)O[C@H]1C(=O)[C@@]2(C)[C@H]([C@H](OC(=O)c3ccccc3)[C@]3(O)C[C@H](OC(=O)[C@H](O)[C@@H](NC(=O)c4ccccc4)c4ccccc4)C(C)=C1C3(C)C)[C@]1(OC(C)=O)CO[C@@H]1C[C@@H]2O` [PACLITAXEL], the IC50 in assay [1] worked out at 0.0049 µM; with KB, 0.015 µM; in assay [2] it was 0.0017 µM; in assay [3], 0.12 µM.

With `COc1ccc(S(=O)(=O)N(C)c2ccc3[nH]c(-c4n[nH]c5ccccc45)cc3n2)cc1`, the half-maximal inhibitory concentration (IC50) in assay [1] worked out at 22.4 µM; in the assay on KB it was 22.1 µM; in assay [2], 4.34 µM; in assay [3] it was 13 µM; with A549, 24.2 µM.

Turning to `COc1ccc(NC(=O)N(C)c2ccc3[nH]c(-c4n[nH]c5ccccc45)cc3n2)cc1`, the figures for the IC50 in assay [1] and in assay [2] were 0.063 µM and 0.0079 µM, respectively.

With `CN(c1ccc2[nH]c(-c3n[nH]c4ccccc34)cc2n1)S(=O)(=O)c1ccccc1`, the IC50 was 6.74 µM in assay [1]; 2.4 µM with KB; 3.7 µM in assay [2]; 12 µM in assay [3]; 14 µM with A549.

For the compound `CN(c1ccc2[nH]c(-c3n[nH]c4ccccc34)cc2n1)S(=O)(=O)c1ccc(Br)cc1`, the IC50 was found to be 9.85 µM in assay [1]; 7.15 µM in the assay with KB; 6.24 µM in assay [2]; 11.5 µM in assay [3]; 19.7 µM in the assay with A549.

As to `COc1cccc(C(=O)N(C)c2ccc3[nH]c(-c4n[nH]c5ccccc45)cc3n2)c1`, the IC50 in assay [1] is 14.2 µM; in the assay with KB it was 9.01 µM; in assay [2] it was 1.42 µM; in assay [3], 22 µM; in the assay on A549, 14.9 µM.

On to `CN(C(=O)c1ccc(Br)cc1)c1ccc2[nH]c(-c3n[nH]c4ccccc34)cc2n1`, for which the IC50 came out at 6.11 µM in assay [1]; 1.78 µM in the assay with KB; 1.08 µM in assay [2]; 3.46 µM in assay [3]; 4.25 µM with A549.

On to `CN(c1ccc2[nH]c(-c3n[nH]c4ccccc34)cc2n1)S(=O)(=O)c1ccc(OC(F)(F)F)cc1`, for which the IC50 stood at 6.04 µM in assay [1]; 1.33 µM in the assay on KB; 1.17 µM in assay [2]; 7.16 µM in assay [3]; 8 µM in the assay on A549.

Turning to `COc1ccc(OC)c(S(=O)(=O)N(C)c2ccc3[nH]c(-c4n[nH]c5ccccc45)cc3n2)c1`, the IC50 is 8.4 µM in assay [1]; 4.38 µM in the assay on KB; 0.84 µM in assay [2]; 4.28 µM in assay [3]; 19.4 µM with A549.

As to `COc1ccc(S(=O)(=O)N(C)c2ccc3[nH]c(-c4n[nH]c5ccccc45)cc3n2)cc1OC`, the IC50 in assay [1] is 16.7 µM; with KB it was 10.1 µM; in assay [2], 6.32 µM; in assay [3], 26.6 µM; in the assay with A549, more than 50 µM.

With `CN(C(=O)c1ccccc1)c1ccc2[nH]c(-c3n[nH]c4cc(C#N)ccc34)cc2n1`, the IC50 was 24 µM in assay [1]; 20.9 µM in the assay on KB; 6.43 µM in assay [2]; more than 50 µM in assay [3]; 32.8 µM in the assay on A549.

Turning to `CN(C(=O)c1ccc(F)cc1)c1ccc2[nH]c(-c3n[nH]c4ccccc34)cc2n1`, the IC50 in assay [1] is 9.27 µM; with KB, 7.22 µM; in assay [2], 1.21 µM; in assay [3] it was 9.15 µM; with A549 it was 9.65 µM.

As for `CN(C(=O)c1ccco1)c1ccc2[nH]c(-c3n[nH]c4ccccc34)cc2n1`, the IC50 turned out to be 30 µM in assay [1]; 19.4 µM with KB; 4.54 µM in assay [2]; 28.2 µM in assay [3]; 15.5 µM in the assay on A549.

With `CCC(=O)N(C)c1ccc2[nH]c(-c3n[nH]c4ccccc34)cc2n1`, the IC50 is 10.8 µM in assay [1]; 9.3 µM in the assay on KB; 6.13 µM in assay [2]; 33.5 µM in assay [3]; 15.7 µM with A549.

For `CN(C(=O)c1ccccc1)c1ccc2[nH]c(-c3n[nH]c4cc(Cl)ccc34)cc2n1`, the IC50 was 13.1 µM in assay [1]; 5.59 µM in the assay with KB; 5.62 µM in assay [2]; 11.3 µM in assay [3]; 9.59 µM in the assay on A549.

As to `CN(c1ccc2[nH]c(-c3n[nH]c4ccccc34)cc2n1)S(=O)(=O)c1ccc(Cl)cc1`, the IC50 in assay [1] was 5.98 µM; with KB, 8.35 µM; in assay [2] it was 0.77 µM; in assay [3] it was 12.7 µM; in the assay with A549, 18.2 µM.

For `CN(C(=O)C(C)(C)C)c1ccc2[nH]c(-c3n[nH]c4ccccc34)cc2n1`, the half-inhibitory concentration (IC50) came to 18 µM in assay [1]; 8.39 µM in the assay on KB; 4.99 µM in assay [2]; 22.2 µM in assay [3]; 24.4 µM in the assay on A549.

As to `CC(=O)N(C)c1ccc2[nH]c(-c3n[nH]c4ccccc34)cc2n1`, the IC50 in assay [1] was 14.8 µM; with KB, 10.3 µM; in assay [2], 5.11 µM; in assay [3], 23.4 µM; with A549, more than 50 µM.
